Shown are actives, neighbours in structure and some others; about 3.1% of the full set was active somewhere.
hERG rescue: compounds protecting human hERG from proarrhythmic drug block; Q12809; activation (rescue from dofetilide block), less the hit threshold, % at 10 µM; CHO-hERG, FluxOR thallium flux, dofetilide IC70 present; actives 0.51% (n = 310,000);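 active = activation above the mean of controls blocked by dofetilide plus 5 SD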;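 also: thallium influx through hERG after potassium depolarization seen as dye fluorescence rise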
Target sequence (Q12809 whole entry, looked up): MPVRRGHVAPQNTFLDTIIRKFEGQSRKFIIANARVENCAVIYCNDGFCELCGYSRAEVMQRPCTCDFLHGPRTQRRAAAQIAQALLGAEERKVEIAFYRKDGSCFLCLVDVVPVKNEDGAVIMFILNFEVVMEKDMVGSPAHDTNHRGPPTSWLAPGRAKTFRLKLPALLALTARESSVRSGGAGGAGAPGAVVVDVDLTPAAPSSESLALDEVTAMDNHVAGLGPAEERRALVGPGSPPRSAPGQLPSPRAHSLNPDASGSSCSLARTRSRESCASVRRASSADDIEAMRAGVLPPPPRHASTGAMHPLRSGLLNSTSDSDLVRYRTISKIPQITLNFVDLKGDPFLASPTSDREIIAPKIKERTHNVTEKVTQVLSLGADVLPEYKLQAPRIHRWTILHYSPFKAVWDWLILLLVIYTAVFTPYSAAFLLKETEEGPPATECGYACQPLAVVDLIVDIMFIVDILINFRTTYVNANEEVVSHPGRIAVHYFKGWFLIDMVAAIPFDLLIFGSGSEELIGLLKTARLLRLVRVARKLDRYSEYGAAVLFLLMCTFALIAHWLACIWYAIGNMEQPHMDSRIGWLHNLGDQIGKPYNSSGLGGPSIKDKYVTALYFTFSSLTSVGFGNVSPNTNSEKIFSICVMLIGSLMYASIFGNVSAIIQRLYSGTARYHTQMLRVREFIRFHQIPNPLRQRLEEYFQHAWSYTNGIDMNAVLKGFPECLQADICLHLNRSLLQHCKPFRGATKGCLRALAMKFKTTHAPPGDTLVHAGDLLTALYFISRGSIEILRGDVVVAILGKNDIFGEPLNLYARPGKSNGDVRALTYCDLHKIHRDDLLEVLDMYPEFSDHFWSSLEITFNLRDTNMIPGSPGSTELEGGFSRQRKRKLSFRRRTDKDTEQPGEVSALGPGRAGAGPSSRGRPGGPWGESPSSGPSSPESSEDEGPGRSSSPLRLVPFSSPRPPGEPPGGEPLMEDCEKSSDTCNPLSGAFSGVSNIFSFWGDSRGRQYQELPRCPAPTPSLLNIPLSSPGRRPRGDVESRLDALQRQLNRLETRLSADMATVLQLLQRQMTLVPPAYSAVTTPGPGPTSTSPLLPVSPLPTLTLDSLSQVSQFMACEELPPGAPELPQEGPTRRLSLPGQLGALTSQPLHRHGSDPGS
KCNK9 inh: blocks the human KCNK9 two-pore domain potassium channel; Q9NPC2; HEK293 KCNK9, FluxOR thallium flux fluorescence; stronger effect = lower value; B-score at 10 µM; actives 1.2% (n = 310,000); AID 488922;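 active = ratio B-score over 3 SD below the library mean, with starting fluorescence within 5 SD of its mean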;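 also: negative B-score means less thallium flux so channel inhibition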
KCNK3 inh: human KCNK3 channel inhibition, primary screen | CHO-KCNK3 thallium flux, FluxOR fluorescence; stronger effect = lower value | actives 0.84% (n = 340,000) | B-score at 10 µM;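 active = B-score under library mean minus 4 SD, starting fluorescence ratio at most library mean plus 5 SD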;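 also: more negative B-score means stronger inhibition of thallium flux through KCNK3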
KCNQ1 block: inhibitors of human KCNQ1 potassium channel | P51787 | CHO-K1 KCNQ1, FluxOR thallium flux fluorescence; stronger effect = higher value | B-score at 10 µM | actives 1.3% (n = 310,000) | AID 2642;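 active = compounds whose thallium flux B-score, printed positive for inhibition, exceeds three library SD while starting fluorescence stays within three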;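 also: channel opened by potassium depolarization with thallium stimulus after 20 min compound exposure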
KCNQ1 act: potentiates or activates the human KCNQ1 potassium channel; P51787; CHO-K1 KCNQ1, thallium flux FluxOR fluorescence; stronger effect = higher value; B-score at 10 µM; actives 0.35% (n = 310,000);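 active = fluorescence ratio B-score, a plate-corrected score, at least three library SD, with initial intensity B-score within 5 SD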
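Material: CHO-K1 cells stably expressing KCNQ1. Medium: assay buffer for compound exposure, DMSO matched across wells. Reagent: K+/Tl+ depolarizing stimulus. Compound dosing: single-concentration screen. Times: 37 °C overnight plating, 90-min dark dye load, 20-min compound pretreatment. Technique: FluxOR Tl+ flux fluorescence.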
KCNK9 inh conf: human KCNK9 inhibitor confirmation; shares compounds with KCNK9 inh; HEK293 KCNK9 cells, FluxOR thallium flux fluorescence; inhibition, % at 10 µM; actives 43% (n = 4,900); AID 492992;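 active = thallium signal inhibited by more than 5 SD of the compound-free buffer control wells, on both duplicate plates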;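 also: 0% = assay buffer control wells without compound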
Kir2-1 spec: selectivity of KCNK9 modulators against mouse Kir2.1 | shares compounds with KCNK9 inh | Kir2.1 cells, FluxOR thallium flux fluorescence | inhibition, % at 10 µM | actives 4% (n = 4,900);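 active = thallium signal drop more than 5 SD beyond the mean of the no-compound control wells, seen in both duplicate plates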;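 also: signal is fluorescence rise after thallium addition divided by baseline fluorescence; plate controls were assay buffer only for no effect and full block by chlorpromazine control for full effect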
KCNK9 uninduced: second counter-screen for KCNK9 modulators: effect in non-induced cells; non-induced KCNK9-HEK293, FluxOR thallium flux; actives 40% (n = 4,900); shares compounds with KCNK9 inh; inhibition, % at 10 µM;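 active = thallium signal drop beyond 5 SD of the untreated control mean, on both duplicate plates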;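 also: plate controls were buffer only IC0 wells for no effect and SID17386958 at its maximal inhibitory level for full effect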
An asterisk follows results filed as active; i = inactive; nt = no result given.

SMILES | hERG rescue | KCNK9 inh | KCNK3 inh | KCNQ1 block | KCNQ1 act | KCNK9 inh conf | Kir2-1 spec | KCNK9 uninduced
O=C(Nc1cccnc1)c1ccc2nc(-c3ccccc3)c(-c3ccccc3)nc2c1 | -9.9 | -10.9* | i | i | i | 42.0%* | i | 39.5%*
COc1ccccc1C1CCN(Cc2ccc3ccccc3c2)CC1 | -19.5 | i | i | i | i | i | 28.5%* | i
CC(/C=C1\SC(=S)N(NS(=O)(=O)c2ccccc2)C1=O)=C\c1ccccc1 | 10.3* | i | i | i | 14* | i | i | i
CCOC(=O)CNC(=O)C12CC3CC(C1)CC(c1ccc(C)cc1)(C3)C2 | -20.2 | i | i | i | i | i | i | i
O=C(OC1CO[C@H]2O[C@@H]1[C@H](OC(=O)c1ccccc1)[C@H]2OC(=O)c1ccccc1)c1ccccc1 (some centres undefined) | -11.8 | i | i | i | i | i | i | i
CN(c1ccccc1)S(=O)(=O)c1cccc(C(=O)Nc2nn[nH]n2)c1 | -8.6 | i | i | i | i | nt | nt | nt
O=C(CCSCc1ccccc1Cl)NCc1cccs1 | 5.0* | i | i | i | i | i | i | i
Fc1ccccc1N1CC(c2ccccc2)C(c2cccs2)=N1 (centres undefined) | -8.9 | -8.55* | i | i | i | 34.0%* | i | 43.0%*
COc1ccc(S(=O)(=O)N(C)CC(=O)N2CCN(Cc3ccccc3)CC2)cc1C | -8.6 | i | i | i | i | nt | nt | nt
Cc1ccc(C2CC2C(=O)NNC(=S)Nc2cccc(Cl)c2)cc1 (centres undefined) | -22.4 | i | i | 6* | i | i | i | i
N/C(Cc1ccc([N+](=O)[O-])cc1)=N\OC(=O)COc1cccc2ccccc12 | -9.3 | -8.34* | i | i | i | i | i | 37.0%*
Cc1cc(-c2ccc3ccccc3c2)n2ncnc2n1 | -7.5 | i | i | i | i | nt | nt | nt
COc1ccc(CN(C)C(=O)CCN=C2NS(=O)(=O)c3ccccc32)c(OC)c1 | nt | nt | i | nt | nt | nt | nt | nt
Cc1cccc(OCC(=O)Nc2ccccc2N2CCN(C(=O)C(C)C)CC2)c1C | -13.7 | i | i | i | i | nt | nt | nt
CCN(C(=O)c1cc2c(=O)[nH]c3ccc(C)cc3c2s1)c1ccccc1C | -15.6 | i | i | i | i | nt | nt | nt
CSc1nc(C(=O)N2CCc3c([nH]c4ccccc34)C2c2ccccn2)cs1 (centres undefined) | -6.7 | -9.69* | i | i | i | 49.0%* | i | 29.0%*
Cc1cc2ncc(S(C)(=O)=O)c(N)n2n1 | -13.3 | i | i | i | i | nt | nt | nt
CN(C)C(CNc1ncnc2sc3c(c12)CCCCC3)c1ccco1 (centres undefined) | -3.8 | i | i | i | i | i | i | i
COc1ccccc1CNS(=O)(=O)c1ccc(Cl)s1 | -3.5 | i | i | i | i | nt | nt | nt
CCN=c1scc(-c2ccco2)n1/N=C/c1ccc(OC)c(O)c1 | -17.7 | i | i | i | i | i | i | i
Cc1ccc(NC(=O)CSc2nc3ccccc3nc2N2CCCC2)cc1 | -7.0 | i | i | i | i | i | i | i
O=C(NC(=S)NCCC1=CCCCC1)c1ccccc1Br | 1.1 | i | i | i | i | i | i | i
Cc1ccc(C)c(N2CCN(C(=O)c3cc(S(=O)(=O)N4CCOCC4)ccc3F)CC2)c1 | -0.8 | i | i | i | i | i | i | i
OC(CSc1c(Cl)cccc1Cl)CN1CCN(c2ccc(F)cc2)CC1 (centres undefined) | -22.9 | i | i | i | i | i | i | i
CC(CC(=O)N1CCc2ccccc21)n1cccn1 (centres undefined) | -4.9 | i | i | i | i | nt | nt | nt
N#CC1=C(N)Oc2cc(N)ccc2C1c1cccnc1 (centres undefined) | -5.2 | i | i | i | i | nt | nt | nt
